# Source: paper PMC8634121 (Brain, 2021)
# Key:
# [1] = test system: mouse DRG neurons; test: Axon degeneration assay after axotomy in mouse DRG cultures; type: cell-based; details: 3 h pulse at 10 µM, compound removed, axotomy immediately; examined 16-72 h
# Summary of the method: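 Embryonic day 13.5 C57BL/6J mouse DRGs were trypsin/EDTA-dissociated (37°C, 15 min) and spot-plated at 5000 cells/well on poly-D-lysine/laminin in Neurobasal/B27 with NGF, uridine and fluorodeoxyuridine. At DIV 6–7, cultures got a 3 h pulse of test compound at 10 µM (from 10 mM DMSO stock; […] DMSO final). Compound was rinsed out, […]. Axons were manually cut with a micro-blade, then PFA-fixed and immunostained.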
# [2] = target: T1, SAM-TIR protein (human SARM1) (Homo sapiens, UniProt Q6SZW1); test: Washout assay with plate-bound SAM-TIR; type: biochemical; details: 2 h treatment, plates rinsed, assayed 60 min after removal of compound
# T1 sequence (Q6SZW1 408-700): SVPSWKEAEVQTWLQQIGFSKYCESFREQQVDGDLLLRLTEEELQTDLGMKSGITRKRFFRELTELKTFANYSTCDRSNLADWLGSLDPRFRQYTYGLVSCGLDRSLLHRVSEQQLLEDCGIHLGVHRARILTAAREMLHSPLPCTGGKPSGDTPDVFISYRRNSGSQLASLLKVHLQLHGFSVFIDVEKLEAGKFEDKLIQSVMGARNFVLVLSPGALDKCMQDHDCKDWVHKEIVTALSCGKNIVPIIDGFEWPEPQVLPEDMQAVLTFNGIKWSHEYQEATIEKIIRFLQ
# Summary of the method: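 SAM-TIR lysate (30 µg/ml total protein) was captured via its Strep-tag on Strep-Tactin XT plates, and unbound material was rinsed off. Bound enzyme was exposed to test compound for 2 h, rinsed, then held in assay solution without NAD+ for 0, 10 or 60 min. Wells were rinsed again, and activity was started by adding NAD+. A reversible reference inhibitor was run alongside.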
compound,measurement,setting,value
Ic1cccc2cnccc12 [DSRM-3716],axonal protection after compound removal,[1],completely lost
same,SARM1 inhibition after compound removal,[2],Substantial loss of inhibition
